In ChEMBL document CHEMBL2346591, “Oxadiazole-isopropylamides as potent and noncovalent proteasome inhibitors” (J Med Chem, 2013):
Activity calls are given as the source filed them. The calls are words filed in the database; no cut-off is given here.

Legend:
[1] = Inhibition of chymotrypsin-like activity of rabbit 20s proteasome beta5 subunit using Suc-Leu-Leu-Val-Tyr-AMC as substrate after 1 hr by fluorescence assay; design: species or system Oryctolagus cuniculus
Oryctolagus cuniculus [2] = species on record: Oryctolagus cuniculus; test: Inhibition of chymotrypsin-like activity of rabbit 20s proteasome beta5 subunit using Suc-Leu-Leu-Val-Tyr-AMC as substrate at 10 uM after 1 hr by fluorescence assay
In short: (§1)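 Purified rabbit 20S proteasome at 1 nM, with or without compound, incubated 1 h at 37 °C in 50 mM Tris-HCl pH 7.6 with fluorogenic AMC peptide: 20 µM […] (CT-L), Bz-Val-Gly-Arg-AMC (T-L) or Z-Leu-Leu-Glu-AMC (PGPH-L).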

[3] = Inhibition of trypsin-like activity of rabbit 20s proteasome beta2 subunit using Bz-Val-Gly-Arg-AMC as substrate after 1 hr by fluorescence assay; design: species or system Oryctolagus cuniculus; in short: as §1
[4] = Inhibition of postglutamyl-peptide-hydrolysis-like activity of rabbit 20s proteasome beta1 subunit using benzyloxycarbonyl Z-Leu-Leu-Glu-AMC as substrate after 1 hr by fluorescence assay; design: species or system Oryctolagus cuniculus; in short: as §1
MDA-MB-468 = test: Cytotoxicity against human MDA-MB-468 cells assessed as decrease in cell survival after 120 hrs by MTT assay; format: functional, cell-based
In short: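 MDA-MB-468 cells (DMEM, 10% FBS, penicillin/streptomycin, 37 °C, 5% CO2) attached overnight, then exposed 120 h to varying inhibitor concentrations; medium replaced with complete medium containing 1 mg/ml MTT for 3 h at 37 °C, DMSO solubilisation, absorbance at 540 nm. IC50 from a four-parameter curve fit of % inhibition versus concentration.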

Oryctolagus cuniculus [5] = species on record: Oryctolagus cuniculus; test: Reversible inhibition of chymotrypsin-like activity of rabbit 20s proteasome beta5 subunit at 2.5 uM after 18 hrs by dialysis method
Oryctolagus cuniculus [6] = species on record: Oryctolagus cuniculus; test: Covalent binding affinity to rabbit 20s proteasome beta5 subunit assessed as modification of TTTLAFK peptide after 30 mins by LC-MS/MS analysis
In short: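 Purified rabbit 20S proteasome (1 nM) incubated with inhibitor in 50 mM Tris-HCl pH 7.6 for 30 min at room temperature; acetonitrile added, then trypsin (enzyme:substrate 1:50) digestion for 4 h at 37 °C; peptides concentrated, C18 tip-extracted, then LC/MS-MS checking the N-terminal Thr-1 TTTLAFK peptide for modification versus vehicle (DMSO).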

[7] = target: T1, Proteasome Macropain subunit MB1 (Homo sapiens) (UniProt P28074); test: (§2) Inhibition of chymotrypsin-like activity of proteasome beta5 subunit in human MDA-MB-468 cells using Suc-Leu-Leu-Val-Tyr-AMC as substrate after 2 hrs by fluorescence assay; format: cell-based
T1 sequence (whole entry): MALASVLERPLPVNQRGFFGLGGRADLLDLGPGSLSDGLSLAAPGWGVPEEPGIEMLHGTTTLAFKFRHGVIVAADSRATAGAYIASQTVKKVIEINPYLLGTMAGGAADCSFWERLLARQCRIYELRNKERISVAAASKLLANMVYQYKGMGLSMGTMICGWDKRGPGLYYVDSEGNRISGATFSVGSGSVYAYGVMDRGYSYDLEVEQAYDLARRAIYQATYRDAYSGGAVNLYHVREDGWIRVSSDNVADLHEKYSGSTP

[8] = target: T2, Proteasome Macropain subunit MB1 (Homo sapiens, UniProt P28074); test: as §2; format: cell-based
T2 sequence (P28074 whole entry): T1 sequence (whole entry)

Oryctolagus cuniculus [9] = species on record: Oryctolagus cuniculus; test: Reversible inhibition of chymotrypsin-like activity of rabbit 20s proteasome beta5 subunit assessed as residual activity at 10 uM after 2 hrs by dialysis method relative to control
Oryctolagus cuniculus [10] = species on record: Oryctolagus cuniculus; test: Reversible inhibition of chymotrypsin-like activity of rabbit 20s proteasome beta5 subunit assessed as residual activity at 10 uM after 20 mins by dialysis method relative to control

IC50 [1] [nM] | Structure (SMILES) | also measured
29900 | Cc1ccc(OCC(=O)N(C)Cc2nc(-c3ccc(C)cc3)no2)cc1 | 
2530 | CC(C)N(Cc1nc(-c2ccc(C(F)(F)F)cc2)no1)C(=O)COc1ccc(C(F)(F)F)cc1 | 
140 | CC(C)N(Cc1nc(-c2cccnc2)no1)C(=O)COc1ccc(Cl)cc1 | 
1070 | CC(C)N(Cc1nc(-c2ccc(Cl)cc2)no1)C(=O)COc1ccc(Cl)cc1 | 
273 | CCCc1ccc(OCC(=O)N(Cc2nc(-c3ccc(C)cc3)no2)C(C)C)cc1 | 
1270 | CCCc1ccc(OCC(=O)N(Cc2nc(-c3ncccn3)no2)C(C)C)cc1 | 
46500 | CC(C)N(Cc1nc(-c2cccnc2)no1)C(=O)COc1ccc(C(C)(C)C)cc1 | 
310 | Cc1ccc(OCC(=O)N(Cc2nc(-c3ccccc3)no2)C(C)C)cc1 | 
430 | CC(C)N(Cc1nc(-c2ccccc2)no1)C(=O)COc1ccc(C(F)(F)F)cc1 | 
120 | CCCCCc1ccc(OCC(=O)N(Cc2nc(-c3cccnc3)no2)C(C)C)cc1 | 
1080 | Cc1ccc(-c2noc(CN(C(=O)COc3ccc(C(F)(F)F)cc3)C(C)C)n2)cc1 | 
970 | Cc1ccc(OCC(=O)N(Cc2nc(-c3ccc(C(F)(F)F)cc3)no2)C(C)C)cc1 | 
39 | CCCCc1ccc(OCC(=O)N(Cc2nc(-c3cccnc3)no2)C(C)C)cc1 | 
379 | CC(C)N(Cc1nc(-c2cccnc2)no1)C(=O)c1cc2ccccc2o1 | 
11200 | CC(C)N(Cc1nc(-c2ccc(C(F)(F)F)cc2)no1)C(=O)COc1ccccc1 | 
370 | Cc1ccc(OCC(=O)N(Cc2nc(-c3ccncc3)no2)C(C)C)cc1 | 
53500 | CC(C)N(Cc1nc(-c2ccccc2)no1)C(=O)CCc1ccc(C(F)(F)F)cc1 | 
430 | CCCCCCc1ccc(OCC(=O)N(Cc2nc(-c3cccnc3)no2)C(C)C)cc1 | 
940 | CC(C)N(Cc1nc(-c2ccc(Cl)cc2)no1)C(=O)COc1ccc(C(F)(F)F)cc1 | 

Further lines, the molecule ahead of its results:

Structure (SMILES) | IC50 [1] [nM] | also measured
CCc1ccc(OCC(=O)N(Cc2nc(-c3ccccc3)no2)C(C)C)cc1 | 260 | 
CC(C)N(Cc1nc(-c2cccnc2)no1)C(=O)COc1ccccc1 | 2710 | 
Cc1ccc(OCC(=O)N(Cc2nc(-c3ccc(C)cc3)no2)C2CC2)cc1 |  | inhibition (Oryctolagus cuniculus [2]): inactive
Cc1ccc(-c2noc(CN(C(=O)COc3ccccc3)C(C)C)n2)cc1 | 8500 | 
CC(C)Cc1ccc(OCC(=O)N(Cc2nc(-c3cccnc3)no2)C(C)C)cc1 | 140 | 
CC(C)N(Cc1nc(-c2ccccc2)no1)C(=O)COc1ccc(-c2ccccc2)cc1 |  | inhibition (Oryctolagus cuniculus [2]): inactive
CC(C)N(Cc1nc(-c2ccccc2)no1)C(=O)COc1ccc2cc(Br)ccc2c1 |  | inhibition (Oryctolagus cuniculus [2]): inactive
CC(C)c1ccc(OCC(=O)N(Cc2nc(-c3cccnc3)no2)C(C)C)cc1 | 440 | 
CC(C)N(Cc1nc(-c2cccnc2)no1)C(=O)COc1ccc(F)cc1 | 1930 | 
Cc1ccc(OCC(=O)NCc2nc(-c3ccc(C)cc3)no2)cc1 |  | inhibition (Oryctolagus cuniculus [2]): inactive
CCc1ccc(OCC(=O)N(Cc2nc(-c3cccnc3)no2)C(C)C)cc1 | 99 | 
CC(C)N(Cc1nc(-c2ccc(C(F)(F)F)cc2)no1)C(=O)COc1ccc(Cl)cc1 | 1410 | 
Cc1cccc(OCC(=O)N(Cc2nc(-c3ccccc3)no2)C(C)C)c1 |  | inhibition (Oryctolagus cuniculus [2]): inactive
CC(C)N(Cc1nc(-c2ccccc2)no1)C(=O)COc1ccc(F)cc1 | 10100 | 
CCCc1ccc(OCC(=O)N(Cc2nc(-c3cccnc3)no2)C(C)C)cc1 | 27 | IC50 [3]: > 100000 nM; IC50 [4]: > 100000 nM; Activity (MDA-MB-468): Active
CC(C)N(Cc1nc(-c2cccnc2)no1)C(=O)COc1ccc(O)cc1 | 980 | 
Cc1ccc(OCC(=O)N(Cc2nc(-c3cccnc3)no2)C(C)C)cc1 | 220 | 
Cc1ccc(OCC(=O)N(Cc2nc(-c3ccc(C)cc3)no2)CC(C)C)cc1 | 2370 | 
Cc1ccc(OCC(=O)N(Cc2nc(-c3ccc(C)cc3)no2)C(C)(C)C)cc1 |  | inhibition (Oryctolagus cuniculus [2]): inactive

Structure (SMILES) | IC50 [1] [nM] | also measured
CC(=O)N[C@@H](CSC(=O)[C@]1([C@@H](O)C(C)C)NC(=O)[C@H](C)[C@@H]1O)C(=O)O |  | inhibition (Oryctolagus cuniculus [5]): inactive; Activity (Oryctolagus cuniculus [6]): Active
CCCCc1ccc(OCC(=O)N(Cc2nc(-c3cnccn3)no2)C(C)C)cc1 | 107 | 
Cc1ccccc1OCC(=O)N(Cc1nc(-c2ccccc2)no1)C(C)C |  | inhibition (Oryctolagus cuniculus [2]): inactive
CC(C)N(Cc1nc(-c2ccccc2)no1)C(=O)COc1ccc(O)cc1 | 10100 | 
CC(C)N(Cc1nc(-c2cccnc2)no1)C(=O)COc1ccc(C2CCCCC2)cc1 | 1360 | 
CC(C)N(Cc1nc(-c2ccccc2)no1)C(=O)COc1ccc(C(=O)OC(C)(C)C)cc1 |  | inhibition (Oryctolagus cuniculus [2]): inactive
Cc1ccc(OCC(=O)N(Cc2nc(-c3ccc(Cl)cc3)no2)C(C)C)cc1 | 450 | 
CC(C)N(Cc1nc(-c2ccccc2)no1)C(=O)COc1ccc(C(=O)O)cc1 |  | inhibition (Oryctolagus cuniculus [2]): inactive
CCN(Cc1nc(-c2ccc(C)cc2)no1)C(=O)COc1ccc(C)cc1 | 6040 | 
Cc1ccc(NCC(=O)N(Cc2nc(-c3ccccc3)no2)C(C)C)cc1 | 5670 | 
Cc1ccc(OCC(=O)N(Cc2nc(-c3ccccc3)no2)C(C)C)cn1 | 4000 | 
Cc1ccc(CNC(=O)N(Cc2nc(-c3ccccc3)no2)C(C)C)cc1 |  | inhibition (Oryctolagus cuniculus [2]): inactive
CC(C)N(Cc1nc(-c2ccccc2)no1)C(=O)COc1ccc(Cl)cc1 | 510 | 
Cc1ccc(OCC(=O)N(Cc2nc(-c3ccc(C)cc3)no2)C(C)C)cc1 | 600 | IC50 [3]: > 100000 nM; inhibition [7]: Dose-dependent effect; IC50 [8]: 3500 nM; IC50 [4]: > 100000 nM; Activity (Oryctolagus cuniculus [6]): inactive; Activity (Oryctolagus cuniculus [9]): 100%; Activity (Oryctolagus cuniculus [10]): > 70%; Activity (MDA-MB-468): Active
CCCc1ccc(OCC(=O)N(Cc2nc(-c3cnccn3)no2)C(C)C)cc1 | 105 | 
Cc1ccc(-c2noc(CN(C(=O)COc3ccc(Cl)cc3)C(C)C)n2)cc1 | 1120 | 
CC(C)N(Cc1nc(-c2ccccc2)no1)C(=O)COc1ccccc1 | 6200 | 
Cc1ccc(OCC(=O)N(Cc2nc(-c3ccccn3)no2)C(C)C)cc1 | 3750 | 
Cc1ccc(OCC(=O)N(CCc2nc(-c3ccccc3)no2)C(C)C)cc1 |  | inhibition (Oryctolagus cuniculus [2]): inactive
